# Measured values reported in ChEMBL document CHEMBL4715773, “New Inhibitors of Indoleamine 2,3-Dioxygenase 1: Molecular Modeling Studies, Synthesis, and Biological Evaluation” (J Med Chem, 2016).
# Activity calls are given as the source filed them. The calls are words filed in the database; no cut-off is given here.
# Columns and labels:
# [1] = target: T1, Indoleamine 2,3-dioxygenase 1 (Homo sapiens, UniProt P14902); test: Inhibition of human IDO1 incubated for 60 mins in presence of L-tryptophan by HPLC analysis
# Outline: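 Recombinant human IDO1 (10 μg/mL) was assayed in 50 mM potassium phosphate pH 6.5 with 10 mM ascorbate, 10 μM methylene blue and 100 μg/mL catalase. Reaction was started with 200 μM L-Trp and run at 37 °C for 60 min. It was stopped with TCA, then held at 50 °C for 15 min to hydrolyse N-formylkynurenine. Kynurenine was measured by reversed-phase HPLC at 360 nm; triplicate determinations averaged.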
# Target sequence in this assay (P14902 whole entry): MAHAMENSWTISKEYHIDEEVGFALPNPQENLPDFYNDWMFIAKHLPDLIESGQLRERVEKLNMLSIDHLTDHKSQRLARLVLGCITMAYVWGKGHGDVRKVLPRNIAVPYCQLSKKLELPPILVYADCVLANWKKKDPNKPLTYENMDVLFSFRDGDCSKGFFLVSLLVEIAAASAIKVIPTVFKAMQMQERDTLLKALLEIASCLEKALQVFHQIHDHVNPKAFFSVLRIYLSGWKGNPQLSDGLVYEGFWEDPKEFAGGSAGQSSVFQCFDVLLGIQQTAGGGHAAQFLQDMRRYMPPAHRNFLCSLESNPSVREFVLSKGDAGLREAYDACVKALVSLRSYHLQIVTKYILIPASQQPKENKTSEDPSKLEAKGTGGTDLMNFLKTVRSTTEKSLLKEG
# [2] = tested on: HCT-116; test: Reversible induction of cell cycle arrest in human HCT-116 cells assessed as increase of accumulation at G2/M phase at 10 uM incubated for 24 hrs and harvested after further 24 hrs recovery in drug-free medium by […] staining based flow cytometry; assay type: functional
# Outline: (§1)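 Cells were exposed 24 h to 20, 10 or 2.5 μM or to 0.1% DMSO, then washed into drug-free medium for a further 24 h before harvest. DNA content was measured by propidium iodide flow cytometry on at least 10000 cells per sample. G2/M and other phase fractions are given as fold change versus DMSO, as mean ± SD of three independent experiments.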
# [3] = tested on: HT-29; test: Reversible induction of cell cycle arrest in human HT-29 cells assessed as increase of accumulation at G2/M phase at 20 uM incubated for 24 hrs and harvested after further 24 hrs recovery in drug-free medium by […] staining based flow cytometry; assay type: functional; outline: as §1
# [4] = tested on: HT-29; test: Induction of cell cycle arrest in human HT-29 cells assessed as increase of accumulation at G2/M phase at 20 uM incubated for 24 hrs by […] staining based flow cytometry; assay type: functional; settings: dose 10.0 µM, in the assay text read “at 10 uM” for “at 20 uM”
# Outline: (§2)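 Cells in DMEM/10% FBS were treated 24 h at 20, 10 or 2.5 μM alongside a 0.1% DMSO vehicle, then stained with propidium iodide for DNA content by flow cytometry, acquiring at least 10000 cells per sample. G0/G1, S and G2/M fractions are expressed as fold change versus DMSO. Values are mean ± SD of three independent experiments.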
# [5] = tested on: HT-29; test: Growth inhibition of human HT-29 cells assessed as cell viability at 10 uM incubated for 24 hrs by MTT assay; assay type: functional; settings: read-out: Activity
# Outline: (§3)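 Cells grown in DMEM (4.5 g/L glucose) with 10% FBS, penicillin/streptomycin and 2 mM glutamine, seeded and allowed 24 h to attach, then exposed 24 h to compound. The range was 5–80 μM or 2.5–80 μM. MTT (500 μM in PBS) was added for 3 h at 37 °C in the dark. Formazan was dissolved in propan-2-ol/0.04 N HCl and read at 550 nm. Viability is given as % of 0.1% DMSO control; three independent experiments in triplicate.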
# [6] = tested on: HCT-116; test: Growth inhibition of human HCT116 cells assessed as cell viability at 20 uM incubated for 24 hrs by MTT assay; assay type: functional; settings: read-out: Activity; outline: as §3
# [7] = tested on: HCT-116; test: Induction of cell cycle arrest in human HCT116 cells assessed as increase of accumulation at G2/M phase at 20 uM incubated for 24 hrs by […] staining based flow cytometry; assay type: functional; outline: as §2
# [8] = tested on: HT-29; test: Growth inhibition of human HT-29 cells incubated for 24 hrs by MTT assay; assay type: functional, cell-based; outline: as §3
# [9] = tested on: HCT-116; test: Growth inhibition of human HCT116 cells incubated for 24 hrs by MTT assay; assay type: functional, cell-based; outline: as §3
# [10] = tested on: HCT-116; test: Induction of cell death in human HCT-116 cells assessed as reduction in Bcl-xL expression at 10 uM incubated for 24 hrs by Western blot analysis; assay type: functional, cell-based; settings: dose 20.0 µM, in the assay text read “at 20 uM” for “at 10 uM”
# Outline: (§4)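 Cells were treated 24 h with compound or DMSO, then lysed in RIPA-type buffer (50 mM Tris pH 7.4, 150 mM NaCl, 0.1% SDS, 1% deoxycholate, 1% Triton X-100, 5 mM EDTA, protease inhibitors). Protein was quantified by Bradford, run on 12% SDS-PAGE and transferred to PVDF. Blots were probed overnight at 4 °C for Mcl1, Bcl-xL (1:1000), β-catenin (1:500) and β-actin loading control (1:5000), with HRP secondary and ECL detection.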
# [11] = tested on: HCT-116; test: Induction of cell death in human HCT-116 cells assessed as reduction in Mcl1 expression at 10 uM incubated for 24 hrs by Western blot analysis; assay type: functional, cell-based; settings: dose 20.0 µM, in the assay text read “at 20 uM” for “at 10 uM”; outline: as §4
# [12] = tested on: HCT-116; test: Induction of cell death in human HCT-116 cells assessed as reduction in beta-catenin expression at 10 uM incubated for 24 hrs by Western blot analysis; assay type: functional, cell-based; settings: dose 20.0 µM, in the assay text read “at 20 uM” for “at 10 uM”; outline: as §4
# [13] = target: T1, Indoleamine 2,3-dioxygenase 1; test: Inhibition of human IDO1 at 100 uM incubated for 60 mins in presence of L-tryptophan by HPLC analysis relative to control
# Target sequence in this assay (P14902 whole entry, looked up): as the sequence (P14902 whole entry) above
# [14] = tested on: HT-29; test: Induction of cell death in human HT-29 cells assessed as reduction in Mcl1 expression at 10 uM incubated for 24 hrs by Western blot analysis
# [15] = tested on: HT-29; test: Induction of cell death in human HT-29 cells assessed as reduction in Bcl-xL expression at 10 uM incubated for 24 hrs by Western blot analysis
# [16] = tested on: HT-29; test: Induction of cell death in human HT-29 cells assessed as reduction in beta-catenin expression at 10 uM incubated for 24 hrs by Western blot analysis
# [17] = tested on: HCT-116; test: Reversible induction of cell cycle arrest in human HCT-116 cells assessed as increase of accumulation at G2/M phase at 2.5 uM incubated for 24 hrs and harvested after further 24 hrs recovery in drug-free medium by […] staining based flow cytometry; assay type: functional; outline: as §1
# [18] = tested on: HT-29; test: Reversible induction of cell cycle arrest in human HT-29 cells assessed as increase of accumulation at G2/M phase at 10 uM incubated for 24 hrs and harvested after further 24 hrs recovery in drug-free medium by […] staining based flow cytometry; assay type: functional; outline: as §1
# [19] = tested on: HT-29; test: Induction of cell cycle arrest in human HT-29 cells assessed as increase of accumulation at G2/M phase at 2.5 uM incubated for 24 hrs by […] staining based flow cytometry; assay type: functional; outline: as §2
# [20] = tested on: HCT-116; test: Induction of cell cycle arrest in human HCT116 cells assessed as increase of accumulation at G2/M phase at 10 uM incubated for 24 hrs by […] staining based flow cytometry; assay type: functional; outline: as §2
# [21] = tested on: HT-29; test: Growth inhibition of human HT-29 cells assessed as cell viability at 2.5 uM incubated for 24 hrs by MTT assay; assay type: functional; settings: read-out: Activity; outline: as §3
# [22] = tested on: HCT-116; test: Growth inhibition of human HCT116 cells assessed as cell viability at 10 uM incubated for 24 hrs by MTT assay; assay type: functional; settings: read-out: Activity; outline: as §3
# [23] = tested on: HT-29; test: Induction of cell death in human HT-29 cells assessed as reduction in Bcl-xL expression at 10 uM incubated for 24 hrs by Western blot analysis; assay type: functional, cell-based; settings: dose 2.5 µM, in the assay text read “at 2.5 uM” for “at 10 uM”; outline: as §4
# [24] = tested on: HT-29; test: Induction of cell death in human HT-29 cells assessed as reduction in Mcl1 expression at 10 uM incubated for 24 hrs by Western blot analysis; assay type: functional, cell-based; settings: dose 2.5 µM, in the assay text read “at 2.5 uM” for “at 10 uM”; outline: as §4
# [25] = tested on: HT-29; test: Induction of cell death in human HT-29 cells assessed as reduction in beta-catenin expression at 10 uM incubated for 24 hrs by Western blot analysis; assay type: functional, cell-based; settings: dose 2.5 µM, in the assay text read “at 2.5 uM” for “at 10 uM”; outline: as §4
# [26] = tested on: HT-29; test: Induction of cell death in human HT-29 cells assessed as reduction in Bcl-xL expression at 2.5 uM incubated for 24 hrs by Western blot analysis; assay type: functional, cell-based; outline: as §4
# [27] = tested on: HT-29; test: Induction of cell death in human HT-29 cells assessed as reduction in Mcl1 expression at 2.5 uM incubated for 24 hrs by Western blot analysis; assay type: functional, cell-based; outline: as §4
# [28] = tested on: HT-29; test: Induction of cell death in human HT-29 cells assessed as reduction in beta-catenin expression at 2.5 uM incubated for 24 hrs by Western blot analysis; assay type: functional, cell-based; outline: as §4
structure (smiles),measurement,setting,value
COc1cc(OC)cc(Sc2c[nH]c3cc(Cl)ccc23)c1,IC50,[1],15 µM
CCOc1ccc2[nH]cc(Sc3ccccc3OC)c2c1,IC50,[1],> 200 µM
COc1ccccc1C(=O)c1c[nH]c2ccc(Cl)cc12,IC50,[1],> 200 µM
Cc1ccc(Sc2c[nH]c3ccc(Cl)cc23)cc1,IC50,[1],> 200 µM
COc1ccccc1Cc1c[nH]c2ccc(Cl)cc12,IC50,[1],63 µM
COc1ccccc1Sc1c[nH]c2ccc(Br)cc12,IC50,[1],24 µM
COc1ccc(Sc2c[nH]c3ccc(Cl)cc23)c(OC)c1,IC50,[1],> 50 µM
COc1ccccc1Sc1c[nH]c2ccc(I)cc12,IC50,[1],45 µM
COc1cc(OC)cc(Sc2c[nH]c3cccc(Cl)c23)c1,IC50,[1],52 µM
COC(=O)c1[nH]c2ccc(Cl)cc2c1Sc1ccccc1OC,IC50,[1],> 200 µM
COc1ccccc1Sc1c[nH]c2ccc(F)cc12,IC50,[1],32 µM
COc1cc(OC)cc(Sc2c[nH]c3c(Cl)cccc23)c1,IC50,[1],> 200 µM
COc1cc(OC)cc(Sc2c[nH]c3c(Cl)c(Cl)ccc23)c1,IC50,[1],90 µM
COc1cc(OC)cc(Sc2c(C)[nH]c3ccc(Cl)cc23)c1,IC50,[1],45 µM
COc1cc(OC)cc(Sc2c[nH]c3ccccc23)c1,IC50,[1],25 µM
Clc1ccc2[nH]cc(Sc3ccccc3)c2c1,IC50,[1],> 200 µM
COc1cc(OC)cc(Sc2c[nH]c3ncccc23)c1,IC50,[1],> 200 µM
COc1ccccc1Sc1c[nH]c2ccc(Cl)cc12,Activity,[2],Active
same,Activity,[3],Active
same,Activity,[4],Active
same,viability at 10 µM,[5],40%
same,viability at 20 µM,[6],40%
same,Activity,[7],Active
same,IC50,[1],17.5 µM
same,growth inhibition (GI),[8],Dose-dependent effect
same,growth inhibition (GI),[9],Dose-dependent effect
same,Activity,[10],Active
same,Activity,[11],Active
same,Activity,[12],Active
same,inhibition,[13],80%
same,Activity,[14],Active
same,Activity,[15],Active
same,Activity,[16],Active
COc1cc(Sc2c[nH]c3ccc(Cl)cc23)cc(OC)c1OC,IC50,[1],40 µM
COc1cccc(Sc2c[nH]c3ccc(Cl)cc23)c1,IC50,[1],21 µM
Cc1cccc(Sc2c[nH]c3ccc(Cl)cc23)c1,IC50,[1],100 µM
COc1ccccc1S(=O)(=O)c1c[nH]c2ccc(Cl)cc12,IC50,[1],> 200 µM
COc1ccc(Sc2c[nH]c3ccc(Cl)cc23)cc1,IC50,[1],16 µM
Cc1cc(C)cc(Sc2c[nH]c3ccc(Cl)cc23)c1,IC50,[1],20 µM
COc1cc(OC)cc(Sc2c[nH]c3ccc(Cl)cc23)c1,Activity,[17],Active
same,Activity,[18],Active
same,Activity,[19],Active
same,Activity,[20],Active
same,viability at 2.5 µM,[21],40%
same,viability at 10 µM,[22],40%
same,IC50,[1],7 µM
same,growth inhibition (GI),[8],Dose-dependent effect
same,growth inhibition (GI),[9],Dose-dependent effect
same,Activity,[23],Active
same,Activity,[24],Active
same,Activity,[25],Active
same,Activity,[26],Active
same,Activity,[27],Active
same,Activity,[28],Active
Cc1ccccc1Sc1c[nH]c2ccc(Cl)cc12,IC50,[1],21 µM
